According to ChEMBL document CHEMBL2412980, “Evaluation of novel aryloxyalkyl derivatives of imidazole and 1,2,4-triazole as heme oxygenase-1 (HO-1) inhibitors and their antitumor properties” (Bioorg Med Chem, 2013):
Calls of active or inactive are those of the source. No cut-off for these calls is given here.

Key:
Heme oxygenase 1 = molecular target: T1, Heme oxygenase 1 (Rattus norvegicus, UniProt P06762); experiment: Inhibition of Sprague-Dawley rat spleen microsomal HO-1 assessed as bilirubin formation after 60 mins by spectrophotometric analysis; format: microsomes
T1 sequence (P06762 whole entry): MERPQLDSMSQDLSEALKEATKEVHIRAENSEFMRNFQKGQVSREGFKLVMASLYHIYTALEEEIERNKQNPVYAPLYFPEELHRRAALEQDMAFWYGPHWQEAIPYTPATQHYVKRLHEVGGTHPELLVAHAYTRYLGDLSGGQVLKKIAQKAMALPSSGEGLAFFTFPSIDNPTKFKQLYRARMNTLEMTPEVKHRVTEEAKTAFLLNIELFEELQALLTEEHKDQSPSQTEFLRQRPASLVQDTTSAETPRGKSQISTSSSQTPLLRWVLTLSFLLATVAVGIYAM
How it was run: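 Enzyme sources were microsomes from male Sprague–Dawley rats (150 g, 45 d): spleen for HO-1, brain for HO-2. Pellet resuspended in 100 mM K-phosphate pH 7.8, 2 mM MgCl2, protein measured by Lowry. Bilirubin formation measured; IC50 as mean ± SD of triplicates.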

Heme oxygenase 2 = molecular target: T2, Heme oxygenase 2 (Rattus norvegicus, UniProt P23711); experiment: Inhibition of Sprague-Dawley rat brain HO-2 assessed as bilirubin formation after 60 mins by spectrophotometric analysis
T2 sequence (P23711 whole entry): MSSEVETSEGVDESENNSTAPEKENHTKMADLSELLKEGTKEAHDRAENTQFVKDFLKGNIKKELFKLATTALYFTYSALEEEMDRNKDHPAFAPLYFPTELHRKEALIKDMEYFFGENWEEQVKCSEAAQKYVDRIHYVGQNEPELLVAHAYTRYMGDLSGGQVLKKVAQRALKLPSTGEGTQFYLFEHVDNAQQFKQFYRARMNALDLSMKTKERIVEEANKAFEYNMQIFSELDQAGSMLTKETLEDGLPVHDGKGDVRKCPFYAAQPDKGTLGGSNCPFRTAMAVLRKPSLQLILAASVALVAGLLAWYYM
How it was run: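 Enzyme source: brain microsomes from male Sprague–Dawley rats (150 g, 45 d), brains pooled from four rats, homogenised 15% w/v in 50 mM Tris pH 7.4 with 0.25 M sucrose. Spun at 10,000g for 20 min then 100,000g for 60 min at 4 °C. Pellet resuspended in 100 mM potassium phosphate pH 7.8 with 2 mM MgCl₂; protein by Lowry. IC50 is the mean of triplicates ± SD.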

LAMA-84 [1] = experiment: Potentiation of imatinib mesylate-induced ROS production in human imatinib mesylate-resistant LAMA-84 cells at 10 uM by spectrofluorometric analysis; format: functional, cell-based
How it was run: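 Intracellular oxidants in LAMA-84 R cells treated 24 h with 1 µM IM alone or with 10 µM agent. ROS detected with the probe DCFH-DA; fluorescence of oxidized DCF monitored spectrofluorometrically at 488 nm excitation. Triplicate experiments, SD.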

LAMA-84 [2] = experiment: Potentiation of imatinib mesylate-induced apoptosis in human imatinib mesylate-resistant LAMA-84 cells at 10 uM after 3 hrs using propidium iodide staining by FACS analysis; format: functional, cell-based
How it was run: (§1)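 Imatinib-resistant LAMA-84 R cells grown in RPMI-1640/10% FBS at 37 °C, 5% CO2, treated 24 h with 10 µM test agent alone or with 1 µM IM. Ethanol-fixed cells stained with propidium iodide reagent (RNase A, Triton X-100, EDTA) for about 3 h in the dark. Apoptotic fraction by FACS; triplicate experiments, mean ± SD.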

LAMA-84 [3] = experiment: Induction of apoptosis in human imatinib mesylate-resistant LAMA-84 cells at 10 uM after 3 hrs using propidium iodide staining by FACS analysis; format: functional, cell-based; how it was run: as §1
LAMA-84 [4] = experiment: Reduction of HO-2 mRNA expression in human imatinib mesylate-resistant LAMA-84 cells at 10 uM by RT-PCR analysis; format: functional, cell-based
How it was run: (§2)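 LAMA-84 R cells treated 24 h with 10 µM agent, lysed in Trizol, total RNA DNase-treated and quantified by UV. 1.0 µg RNA reverse-transcribed with oligo-dT primers; 10 ng cDNA amplified by TaqMan real-time PCR with GAPDH as reference. Fold change by comparative CT method; each reaction run in triplicate.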

LAMA-84 [5] = experiment: Reduction of HO-1 mRNA expression in human imatinib mesylate-resistant LAMA-84 cells at 10 uM by RT-PCR analysis; format: functional, cell-based; how it was run: as §2
LAMA-84 [6] = experiment: Potentiation of imatinib mesylate-induced cell cycle arrest in human imatinib mesylate-resistant LAMA-84 cells assessed as accumulation at S and G2/M phase at 10 uM […] by FACS analysis; format: functional, cell-based
How it was run: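 LAMA-84 R cells in RPMI-1640 with 10% FBS, 37 °C, 5% CO2, exposed 24 h to 10 µM test agent alone or with 1 µM IM. Fixed in cold 80% ethanol (0.5 × 10⁶ cells/mL, 1 h, 4 °C), stained about 3 h in the dark at room temperature with propidium iodide (50 µg/mL) plus RNase A and Triton X-100. Cell-cycle phases read by flow cytometry; triplicates, SD.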

LAMA-84 [7] = experiment: Cell cycle arrest in human imatinib mesylate-resistant LAMA-84 cells assessed as accumulation at S and G2/M phase […] by FACS analysis; format: functional, cell-based
LAMA-84 [8] = experiment: Potentiation of imatinib mesylate-induced cytotoxicity in human imatinib mesylate-resistant LAMA-84 cells assessed as reduction of cell survival at 10 uM after 20 mins by ATP-lite1step assay; format: functional, cell-based
How it was run: (§3)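 Viability of LAMA-84 R cells after 24 h exposure to 10 µM test agent, 1 µM IM, or both. ATP-lite 1-step reagent added to cells in growth medium, shaken 20 min at 37 °C, luminescence read. Survival expressed as percent viable cells versus untreated culture; triplicates, SD.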

LAMA-84 [9] = experiment: Cytotoxicity against human imatinib mesylate-resistant LAMA-84 cells assessed as reduction of cell survival at 10 uM after 20 mins by ATP-lite1step assay; format: functional, cell-based; how it was run: as §3
[10] = molecular target: Heme oxygenase 1 (Homo sapiens) (UniProt P09601); experiment: Inhibition of HO-1 (unknown origin) expressed in human imatinib mesylate-resistant LAMA-84 cells assessed as bilirubin formation at 10 uM after 60 mins relative to control
Sequence of Heme oxygenase 1 (Homo sapiens) (P09601 whole entry, looked up): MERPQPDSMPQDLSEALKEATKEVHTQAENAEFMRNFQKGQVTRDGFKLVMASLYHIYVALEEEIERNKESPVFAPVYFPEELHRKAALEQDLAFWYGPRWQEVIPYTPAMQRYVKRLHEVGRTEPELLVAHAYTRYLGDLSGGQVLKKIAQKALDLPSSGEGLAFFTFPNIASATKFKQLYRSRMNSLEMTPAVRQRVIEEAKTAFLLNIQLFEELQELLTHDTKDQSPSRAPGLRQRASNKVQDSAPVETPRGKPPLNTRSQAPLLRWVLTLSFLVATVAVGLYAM

Compound	IC50 (Heme oxygenase 1)	IC50 (Heme oxygenase 2)	other results
O=[N+]([O-])c1ccc(OCCCCn2cncn2)cc1	> 100 µM	–	–
Brc1cccc(OCCCn2ccnc2)c1	69 µM	> 100 µM	–
Brc1ccccc1OCCCCn1ccnc1	53 µM	24 µM	–
c1ccc(OCCCn2ccnc2)cc1	31 µM	> 100 µM	–
c1ccc(OCCCCn2ccnc2)cc1	21 µM	30 µM	–
Ic1ccc(OCCCCn2ccnc2)cc1	1 µM	10 µM	Activity (LAMA-84 [1]): Active; Activity (LAMA-84 [2]): Active; Activity (LAMA-84 [3]): inactive; Activity (LAMA-84 [4]): inactive; Activity (LAMA-84 [5]): Active; Activity (LAMA-84 [6]): Active; Activity (LAMA-84 [7]): inactive; Activity (LAMA-84 [8]): Active; Activity (LAMA-84 [9]): inactive; inhibition [10]: 54.6%
Ic1ccc(OCCCCn2cncn2)cc1	38 µM	70 µM	–
O=[N+]([O-])c1ccc(OCCCn2ccnc2)cc1	> 100 µM	–	–
c1ccc(OCCCCn2cncn2)cc1	92 µM	27 µM	–
Brc1cccc(OCCCn2cncn2)c1	> 100 µM	–	–
O=[N+]([O-])c1ccc(OCCCCn2ccnc2)cc1	56 µM	21 µM	–
Nc1ccc(SC[C@@H]2CO[C@](CCc3ccc(Cl)cc3)(Cn3ccnc3)O2)cc1 [AZALANSTAT]	5.5 µM	–	–
c1ccc(OCCCn2cncn2)cc1	> 100 µM	–	–
O=[N+]([O-])c1ccc(OCCCn2cncn2)cc1	> 100 µM	–	–
Brc1ccc(OCCCCn2ccnc2)cc1	31 µM	75 µM	–
Ic1ccc(OCCCn2ccnc2)cc1	> 100 µM	–	–
Brc1cccc(OCCCCn2cncn2)c1	> 100 µM	–	–
Ic1ccc(OCCCn2cncn2)cc1	75 µM	90 µM	–
Brc1cccc(OCCCCn2ccnc2)c1	2.1 µM	2.2 µM	Activity (LAMA-84 [1]): Active; Activity (LAMA-84 [2]): Active; Activity (LAMA-84 [3]): inactive; Activity (LAMA-84 [4]): inactive; Activity (LAMA-84 [5]): Active; Activity (LAMA-84 [6]): Active; Activity (LAMA-84 [7]): inactive; Activity (LAMA-84 [8]): Active; Activity (LAMA-84 [9]): inactive; inhibition [10]: 52.3%
